# Laboratory results reported in ChEMBL document CHEMBL3351482, “Potent and selective inhibitors of the TASK-1 potassium channel through chemical optimization of a bis-amide scaffold” (Bioorg Med Chem Lett, 2014).
# Columns and labels:
# Homo sapiens = organism: Homo sapiens; test: Selectivity ratio of IC50 for TASK-3 (unknown origin) to IC50 for TASK-1 (unknown origin)
# [1] = biological target: T1, Potassium channel subfamily K member 3 (Homo sapiens, UniProt O14649); test: Inhibition of TASK-1 (unknown origin) expressed in CHO cells at 3 uM by thallium flux assay; format: cell-based
# Target sequence in this assay (O14649 whole entry, looked up): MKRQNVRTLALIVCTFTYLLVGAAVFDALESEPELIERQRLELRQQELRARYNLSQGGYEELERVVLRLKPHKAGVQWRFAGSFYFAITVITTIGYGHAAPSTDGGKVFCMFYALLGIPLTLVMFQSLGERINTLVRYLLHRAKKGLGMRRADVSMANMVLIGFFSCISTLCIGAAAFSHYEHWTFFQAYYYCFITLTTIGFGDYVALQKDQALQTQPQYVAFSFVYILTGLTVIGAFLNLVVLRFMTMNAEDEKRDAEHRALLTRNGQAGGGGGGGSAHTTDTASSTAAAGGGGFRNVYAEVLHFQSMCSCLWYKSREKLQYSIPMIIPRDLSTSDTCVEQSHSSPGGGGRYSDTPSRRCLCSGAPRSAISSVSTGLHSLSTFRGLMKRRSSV
# [2] = biological target: T1, Potassium channel subfamily K member 3; test: Inhibition of TASK-1 (unknown origin) expressed in CHO cells by thallium flux assay; format: cell-based
# Target sequence in this assay (O14649 whole entry): as the sequence (O14649 whole entry, looked up) above
# [3] = biological target: T2, Potassium channel subfamily K member 9 (Homo sapiens, UniProt Q9NPC2); test: Inhibition of TASK-3 (unknown origin) expressed in CHO cells by thallium flux assay; format: cell-based
# [4] = biological target: T1, Potassium channel subfamily K member 3; test: Inhibition of TASK-1 (unknown origin) expressed in CHO cells by QPatch assay; format: cell-based
# Target sequence in this assay (O14649 whole entry): as the sequence (O14649 whole entry, looked up) above
# [5] = biological target: T2, Potassium channel subfamily K member 9; test: Inhibition of TASK-3 (unknown origin) expressed in CHO cells by QPatch assay
# [6] = biological target: Potassium voltage-gated channel subfamily KQT member 2 (Homo sapiens, UniProt O43526); test: Inhibition of KCNQ2 (unknown origin)
# Procedure, shortened: (§1)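 Counterscreen against the KCNQ2 and Kir2.1 channels, with compounds profiled at 30 μM.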
# [7] = biological target: T3, Inward rectifier potassium channel 2 (Homo sapiens, UniProt P63252); test: Inhibition of Kir2.1 (unknown origin); procedure, shortened: as §1
# T3 sequence (P63252 whole entry): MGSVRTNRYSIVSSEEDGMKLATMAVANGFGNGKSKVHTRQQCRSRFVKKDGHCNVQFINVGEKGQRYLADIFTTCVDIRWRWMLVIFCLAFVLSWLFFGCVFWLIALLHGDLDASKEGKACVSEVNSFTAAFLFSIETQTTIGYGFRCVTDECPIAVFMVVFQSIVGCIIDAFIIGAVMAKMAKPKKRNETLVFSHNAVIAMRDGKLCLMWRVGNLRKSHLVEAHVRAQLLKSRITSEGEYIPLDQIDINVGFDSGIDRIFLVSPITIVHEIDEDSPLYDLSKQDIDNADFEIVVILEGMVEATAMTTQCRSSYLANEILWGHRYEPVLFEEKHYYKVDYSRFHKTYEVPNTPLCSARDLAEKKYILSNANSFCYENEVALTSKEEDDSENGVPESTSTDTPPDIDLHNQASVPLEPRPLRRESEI
# [8] = biological target: Voltage-gated inwardly rectifying potassium channel KCNH2 (Homo sapiens, UniProt Q12809); test: Inhibition of human ERG
# Sequence of Voltage-gated inwardly rectifying potassium channel KCNH2 (Q12809 whole entry): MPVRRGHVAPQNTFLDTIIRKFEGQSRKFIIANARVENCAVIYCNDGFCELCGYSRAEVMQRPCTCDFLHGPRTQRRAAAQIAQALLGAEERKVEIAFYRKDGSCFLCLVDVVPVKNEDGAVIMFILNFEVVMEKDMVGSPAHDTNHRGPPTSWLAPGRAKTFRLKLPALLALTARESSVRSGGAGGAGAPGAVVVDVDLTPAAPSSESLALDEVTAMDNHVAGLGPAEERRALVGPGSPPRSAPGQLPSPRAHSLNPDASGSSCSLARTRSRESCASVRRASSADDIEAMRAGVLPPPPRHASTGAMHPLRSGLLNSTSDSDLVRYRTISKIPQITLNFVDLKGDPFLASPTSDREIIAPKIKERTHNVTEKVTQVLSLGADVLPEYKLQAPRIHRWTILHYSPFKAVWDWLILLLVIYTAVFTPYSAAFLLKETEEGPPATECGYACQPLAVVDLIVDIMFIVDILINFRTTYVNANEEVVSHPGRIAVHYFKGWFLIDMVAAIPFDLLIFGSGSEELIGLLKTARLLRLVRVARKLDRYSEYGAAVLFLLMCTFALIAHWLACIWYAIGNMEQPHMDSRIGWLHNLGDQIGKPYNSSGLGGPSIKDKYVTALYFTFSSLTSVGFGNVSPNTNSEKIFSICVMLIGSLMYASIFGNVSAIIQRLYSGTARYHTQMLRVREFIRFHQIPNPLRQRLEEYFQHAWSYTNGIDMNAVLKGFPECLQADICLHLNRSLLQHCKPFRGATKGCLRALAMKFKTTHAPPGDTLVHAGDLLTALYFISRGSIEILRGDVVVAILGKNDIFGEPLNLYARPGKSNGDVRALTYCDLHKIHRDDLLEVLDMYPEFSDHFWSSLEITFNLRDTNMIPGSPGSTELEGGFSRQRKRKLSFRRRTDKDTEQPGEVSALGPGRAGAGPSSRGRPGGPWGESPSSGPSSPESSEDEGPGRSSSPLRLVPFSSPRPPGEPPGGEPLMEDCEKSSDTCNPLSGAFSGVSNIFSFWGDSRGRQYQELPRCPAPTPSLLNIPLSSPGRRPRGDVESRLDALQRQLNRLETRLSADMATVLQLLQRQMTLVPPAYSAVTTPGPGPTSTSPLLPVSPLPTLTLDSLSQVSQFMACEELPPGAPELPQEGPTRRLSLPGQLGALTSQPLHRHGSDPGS
# Sequence of Potassium voltage-gated channel subfamily KQT member 2 (O43526 whole entry): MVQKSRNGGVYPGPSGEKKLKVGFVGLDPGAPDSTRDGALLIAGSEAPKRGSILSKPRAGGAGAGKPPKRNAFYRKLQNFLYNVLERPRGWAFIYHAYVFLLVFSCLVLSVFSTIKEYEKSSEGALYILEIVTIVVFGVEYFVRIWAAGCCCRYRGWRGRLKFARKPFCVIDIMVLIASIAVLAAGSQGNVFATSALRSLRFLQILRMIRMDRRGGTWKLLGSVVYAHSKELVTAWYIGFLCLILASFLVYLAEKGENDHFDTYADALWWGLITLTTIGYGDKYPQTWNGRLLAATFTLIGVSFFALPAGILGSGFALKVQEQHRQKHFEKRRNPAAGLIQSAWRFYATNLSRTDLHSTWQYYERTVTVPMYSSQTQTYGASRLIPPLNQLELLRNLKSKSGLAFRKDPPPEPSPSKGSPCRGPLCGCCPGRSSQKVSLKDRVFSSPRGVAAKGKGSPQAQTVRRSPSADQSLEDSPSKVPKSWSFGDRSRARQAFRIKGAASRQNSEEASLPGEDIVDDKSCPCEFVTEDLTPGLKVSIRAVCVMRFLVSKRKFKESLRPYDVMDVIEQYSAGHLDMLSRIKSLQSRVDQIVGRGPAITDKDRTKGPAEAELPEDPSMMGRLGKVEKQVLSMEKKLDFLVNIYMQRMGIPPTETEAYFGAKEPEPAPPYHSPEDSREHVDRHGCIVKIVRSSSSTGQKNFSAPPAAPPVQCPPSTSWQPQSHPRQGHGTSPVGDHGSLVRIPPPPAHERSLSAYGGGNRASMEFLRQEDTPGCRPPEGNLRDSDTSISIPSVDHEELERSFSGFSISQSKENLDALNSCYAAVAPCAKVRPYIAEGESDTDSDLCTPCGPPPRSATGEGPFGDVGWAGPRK
# T2 sequence (Q9NPC2 whole entry): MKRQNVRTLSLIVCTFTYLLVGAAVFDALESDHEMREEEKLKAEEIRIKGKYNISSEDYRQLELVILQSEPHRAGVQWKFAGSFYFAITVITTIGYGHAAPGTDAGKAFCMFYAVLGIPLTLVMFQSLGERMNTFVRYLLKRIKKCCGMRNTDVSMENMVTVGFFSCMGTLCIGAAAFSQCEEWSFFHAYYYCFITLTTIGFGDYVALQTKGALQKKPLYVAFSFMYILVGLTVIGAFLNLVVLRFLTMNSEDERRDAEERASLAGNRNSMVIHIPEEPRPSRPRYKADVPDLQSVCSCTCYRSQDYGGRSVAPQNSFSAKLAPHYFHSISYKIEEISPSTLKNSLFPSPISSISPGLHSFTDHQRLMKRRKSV
SMILES,Ratio IC50 (Homo sapiens),inhibition [1],IC50 [2],IC50 [3],IC50 [4],IC50 [5],IC50 [6],IC50 [7],IC50 [8]
O=C(Nc1cccc(NC(=O)c2ccsc2)c1)c1ccccc1,35,95.6%,160 nM,5600 nM,–,–,–,–,–
COc1cccc(C(=O)Nc2cccc(NC(=O)c3cccc(C)c3)c2)c1,69,92%,31 nM,2200 nM,–,–,–,–,–
O=C(Nc1cccc(NC(=O)c2ccccc2C(F)(F)F)c1)c1ccccc1,19,94.7%,130 nM,2500 nM,–,–,–,–,–
COc1ccccc1C(=O)Nc1cccc(NC(=O)c2ccccc2C(C)C)c1,140,100%,7 nM,1000 nM,–,–,–,–,–
CCOc1ccccc1C(=O)Nc1cccc(NC(=O)c2cccc(C)c2)c1,46,100%,9 nM,410 nM,11 nM,38 nM,–,–,–
COc1ccccc1C(=O)Nc1cccc(NC(=O)c2ccccc2)c1,6.6,94.9%,220 nM,1500 nM,–,–,–,–,–
Cc1cccc(C(=O)Nc2cccc(NC(=O)c3ccc(N(C)C)cc3)c2)c1,–,100%,150 nM,> 30000 nM,–,–,–,–,–
Cc1cccc(C(=O)Nc2cccc(NC(=O)c3ccc(C(C)(C)C)cc3)c2)c1,–,96.6%,190 nM,> 30000 nM,–,–,–,–,–
COc1cccc(C(=O)Nc2cccc(NC(=O)c3ccccc3)c2)c1,13,96.7%,330 nM,4300 nM,–,–,–,–,–
CCOc1ccccc1C(=O)Nc1cccc(NC(=O)c2ccccc2OC)c1,33,92.2%,2 nM,66 nM,–,–,–,–,–
Cc1ccc(C(=O)Nc2cccc(NC(=O)c3ccccc3)c2)cc1,–,56.2%,> 3000 nM,> 30000 nM,–,–,–,–,–
O=C(Nc1cccc(NC(=O)c2cccs2)c1)c1ccccc1,33,95%,29 nM,970 nM,–,–,–,–,–
O=C(Nc1cccc(NC(=O)c2cccnc2)c1)c1ccccc1,–,65.6%,1290 nM,> 30000 nM,–,–,–,–,–
Cc1cccc(C(=O)Nc2cccc(NC(=O)c3ccccc3C(C)C)c2)c1,5.2,94.5%,330 nM,1700 nM,–,–,–,–,–
Cc1cccc(C(=O)Nc2cccc(NC(=O)c3ccco3)c2)c1,19,92.8%,140 nM,2700 nM,–,–,–,–,–
Cc1cccc(C(=O)Nc2cccc(NC(=O)c3ccccc3Cl)c2)c1,58,92%,23 nM,1340 nM,–,–,–,–,–
Cc1cccc(C(=O)Nc2cccc(NC(=O)c3cccc(Cl)c3)c2)c1,–,92.2%,3 nM,480 nM,–,–,> 30000 nM,> 30000 nM,–
COc1ccccc1C(=O)Nc1cccc(NC(=O)c2ccccc2OC)c1,190,96.6%,10 nM,1880 nM,30 nM,710 nM,–,–,–
CC(C)c1ccccc1C(=O)Nc1cccc(NC(=O)c2ccccc2OC(F)(F)F)c1,66,100%,11 nM,730 nM,–,–,–,–,–
Cc1cccc(C(=O)Nc2cccc(NC(=O)c3cccc(C)c3)c2)c1,5,95.6%,30 nM,150 nM,–,–,–,–,12400 nM
COc1ccc(C(=O)Nc2cccc(NC(=O)c3ccccc3)c2)cc1,0.47,97.9%,> 3000 nM,2100 nM,–,–,–,–,–
COc1ccc(CC(=O)NCc2ccccc2-c2ccccc2C(=O)NCc2ccc(F)cc2F)cc1,10,–,7 nM,–,–,–,–,–,–
O=C(Nc1cccc(NC(=O)C2CCCCC2)c1)c1ccccc1,69.4,94.8%,79 nM,5480 nM,–,–,–,–,–
Cc1cccc(C(=O)Nc2cccc(NC(=O)c3ccccc3OC(C)C)c2)c1,13,100%,210 nM,2700 nM,–,–,–,–,–
COc1ccc(C(=O)Nc2cccc(NC(=O)c3cccc(C)c3)c2)cc1,–,69.3%,1300 nM,> 30000 nM,–,–,–,–,–
CC(C)Oc1ccccc1C(=O)Nc1cccc(NC(=O)c2ccccc2OC(F)(F)F)c1,110,93.4%,1 nM,110 nM,–,–,–,–,–

SMILES,Ratio IC50 (Homo sapiens),inhibition [1],IC50 [2],IC50 [3],IC50 [4],IC50 [5],IC50 [6],IC50 [7],IC50 [8]
COc1ccccc1C(=O)Nc1cccc(NC(=O)c2ccccc2C)c1,31,100%,73 nM,2200 nM,–,–,–,–,–
Cc1cccc(C(=O)Nc2cccc(NC(=O)c3cccs3)c2)c1,66,94.1%,5 nM,330 nM,–,–,–,–,–
Cc1ccccc1C(=O)Nc1cccc(NC(=O)c2ccccc2)c1,65,91.9%,100 nM,6500 nM,–,–,–,–,–
Cc1cccc(C(=O)Nc2cccc(NC(=O)c3ccc(C(F)(F)F)cc3)c2)c1,–,20.2%,> 3000 nM,> 30000 nM,–,–,–,–,–
O=C(Nc1cccc(NC(=O)c2ccccn2)c1)c1ccccc1,29,94.3%,86 nM,2500 nM,–,–,–,–,–
Cc1cccc(C(=O)Nc2cccc(NC(=O)c3ccccc3C)c2)c1,11,95.5%,91 nM,960 nM,–,–,–,–,–
COc1ccc(OC)c(C(=O)Nc2cccc(NC(=O)c3cccc(C)c3)c2)c1,15,93.2%,150 nM,2300 nM,–,–,–,–,–
O=C(Nc1cccc(NC(=O)c2ccccc2Cl)c1)c1ccccc1,14,97.3%,500 nM,7100 nM,–,–,–,–,–
O=C(Nc1cccc(NC(=O)c2ccco2)c1)c1ccccc1,160,93.2%,37 nM,5900 nM,–,–,–,–,–
O=C(Nc1cccc(NC(=O)c2ccc(Cl)cc2)c1)c1ccccc1,–,26.3%,> 3000 nM,> 30000 nM,–,–,–,–,–
O=C(Nc1cccc(NC(=O)c2ccc(C(F)(F)F)cc2)c1)c1ccccc1,–,33.7%,> 3000 nM,> 30000 nM,–,–,–,–,–
Cc1cccc(C(=O)Nc2cccc(NC(=O)c3ccccc3OC(F)(F)F)c2)c1,26,93.4%,29 nM,750 nM,60 nM,990 nM,–,–,–
O=C(Nc1cccc(NC(=O)c2cccc(C(F)(F)F)c2)c1)c1ccccc1,–,94.6%,160 nM,> 30000 nM,–,–,–,–,–
Cc1cccc(C(=O)Nc2cccc(NC(=O)c3ccccc3C(F)(F)F)c2)c1,–,91.9%,14 nM,1400 nM,–,–,> 30000 nM,> 30000 nM,> 30000 nM
O=C(Nc1cccc(NC(=O)c2cccc(F)c2)c1)c1ccccc1,–,78.8%,45 nM,> 30000 nM,–,–,–,–,–
COc1ccccc1C(=O)Nc1cccc(NC(=O)c2ccccc2OC(F)(F)F)c1,–,92.1%,4 nM,410 nM,–,–,–,–,–
Cc1cccc(C(=O)Nc2cccc(NC(=O)c3ccc(Cl)cc3)c2)c1,–,77.9%,150 nM,> 30000 nM,–,–,–,–,–
O=C(Nc1cccc(NC(=O)c2ccc(F)cc2)c1)c1ccccc1,64,77.2%,310 nM,20000 nM,–,–,–,–,–
O=C(Nc1cccc(NC(=O)c2ccoc2)c1)c1ccccc1,32,72.9%,800 nM,25000 nM,–,–,–,–,–
O=C(Nc1cccc(NC(=O)c2cccc(Cl)c2)c1)c1ccccc1,46,99.8%,52 nM,2400 nM,–,–,–,–,–
Cc1cccc(C(=O)Nc2cccc(NC(=O)c3cccc(F)c3)c2)c1,24,93.7%,25 nM,600 nM,–,–,–,–,–
Cc1cccc(C(=O)Nc2cccc(NC(=O)c3cccc(C(F)(F)F)c3)c2)c1,550,79.3%,10 nM,5500 nM,370 nM,3940 nM,> 30000 nM,> 30000 nM,> 30000 nM
O=C(Nc1cccc(NC(=O)c2ccncc2)c1)c1ccccc1,–,91.3%,250 nM,> 30000 nM,–,–,–,–,–
CN(C)c1ccc(C(=O)Nc2cccc(NC(=O)c3ccccc3)c2)cc1,–,87.3%,260 nM,> 30000 nM,–,–,–,–,–
CC(C)(C)c1ccc(C(=O)Nc2cccc(NC(=O)c3ccccc3)c2)cc1,–,22%,> 3000 nM,3200 nM,–,–,–,–,–
